As a reminder, the half-life is the time in which the quantity being followed falls by half.

The nature of one data set: Pharmacokinetic parameter Varea in dog was reported in Cassette dosage. Format: ADME, organism-based, Canis lupus familiaris. The following applies: in vivo, read-out: Varea. In a few lines:
(§1)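 Dog cassette: the set of compounds was given intravenously into the femoral vein to a beagle dog at 0.2 mg/kg body weight per compound. Jugular blood was sampled from 5 min to 24 h postdose. Plasma was prepared by solid phase extraction, then analysed by HPLC with single ion monitoring MS using 0.1% formic acid in water:methanol (70:30).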
`CC(C)[C@@H]1C(=O)N(S(C)(=O)=O)[C@@H]2CCN(C(=O)/C=C/CNC3CC3)[C@H]21`: the Vd was 2.5 L/kg.
Regarding `CC(C)C1C(=O)N(S(C)(=O)=O)C2CCN(C(=O)c3csc(CN4CCCC4)n3)C12` (stereo not given), the Vd was determined as 4.8 L/kg.
Turning to `CCCN(C)Cc1ccc(C(=O)N2CCC3C2C(C(C)C)C(=O)N3S(C)(=O)=O)cc1` (stereo not given), the Vd is 7.6 L/kg.
`CC(C)C1C(=O)N(S(C)(=O)=O)C2CCN(C(=O)c3ccc(CNC4CC4)nc3)C12` (stereo not given): the Vd is 2.9 L/kg.
In the case of `CC(C)[C@@H]1C(=O)N(S(C)(=O)=O)[C@@H]2CCN(C(=O)c3ccc(CCN4CCCCC4)cc3)[C@H]21`, the Vd was determined as 6.6 L/kg.
Turning to `CC(C)C1C(=O)N(S(C)(=O)=O)C2CCN(C(=O)/C=C/CN3CCCCC3)C12` (stereo not given), the Vd worked out at 3.3 L/kg.

The next data set in a line: Pharmacokinetic parameter Varea in dog was reported in Discrete dosage. The format is ADME, organism-based, Canis lupus familiaris. The following applies: in vivo, read-out: Varea.
As to `CC(C)[C@@H]1C(=O)N(S(C)(=O)=O)[C@@H]2CCN(C(=O)/C=C/CNC3CC3)[C@H]21`, the Vd came to 2.9 L/kg.
On to `CCCN(C)Cc1ccc(C(=O)N2CCC3C2C(C(C)C)C(=O)N3S(C)(=O)=O)cc1` (stereo not given), for which the Vd came to 3.5 L/kg.
Regarding `CC(C)[C@@H]1C(=O)N(S(C)(=O)=O)[C@@H]2CCN(C(=O)c3ccc(CCN4CCCCC4)cc3)[C@H]21`, the Vd came out at 3.8 L/kg.
As for `CC(C)C1C(=O)N(S(C)(=O)=O)C2CCN(C(=O)/C=C/CN3CCCCC3)C12` (stereo not given), the Vd turned out to be 2.7 L/kg.

The nature of another data set: Half life time in dog was reported in Discrete dosage. Particulars: in vivo. Format: ADME, organism-based, Canis lupus familiaris.
For the molecule `CC(C)[C@@H]1C(=O)N(S(C)(=O)=O)[C@@H]2CCN(C(=O)/C=C/CNC3CC3)[C@H]21`, the half-life is 54 min.
Regarding `CCCN(C)Cc1ccc(C(=O)N2CCC3C2C(C(C)C)C(=O)N3S(C)(=O)=O)cc1` (stereo not given), the half-life is 12 min.
On to `CC(C)[C@@H]1C(=O)N(S(C)(=O)=O)[C@@H]2CCN(C(=O)c3ccc(CCN4CCCCC4)cc3)[C@H]21`, for which the half-life is 12 min.
`CC(C)C1C(=O)N(S(C)(=O)=O)C2CCN(C(=O)/C=C/CN3CCCCC3)C12` (stereo not given) had a half-life of 108 min.

A short description of another data set: Half life time in dog was reported in cassette dosage. The format is ADME, organism-based, Canis lupus familiaris. The following applies: in vivo. Summed up: as §1
`CC(C)[C@@H]1C(=O)N(S(C)(=O)=O)[C@@H]2CCN(C(=O)/C=C/CNC3CC3)[C@H]21` showed a half-life of 60 min.
For `CC(C)C1C(=O)N(S(C)(=O)=O)C2CCN(C(=O)c3csc(CN4CCCC4)n3)C12` (stereo not given), the half-life was 60 min.
The same measure, in the same setting: under `CCCN(C)Cc1ccc(C(=O)N2CCC3C2C(C(C)C)C(=O)N3S(C)(=O)=O)cc1` (stereo not given) stands 42 min; under `CC(C)C1C(=O)N(S(C)(=O)=O)C2CCN(C(=O)c3ccc(CNC4CC4)nc3)C12` (stereo not given), 42 min; under `CC(C)[C@@H]1C(=O)N(S(C)(=O)=O)[C@@H]2CCN(C(=O)c3ccc(CCN4CCCCC4)cc3)[C@H]21`, 30 min.
Same read-out and setting: under `CC(C)C1C(=O)N(S(C)(=O)=O)C2CCN(C(=O)/C=C/CN3CCCCC3)C12` (stereo not given) stands 120 min.

A short description of a further data set: Pharmacokinetic parameter clearance in dog was reported in Cassette dosage. The format is ADME, organism-based, Canis lupus familiaris. The following applies: plasma, read-out: Clp. Summed up:
as §1
As to `CC(C)[C@@H]1C(=O)N(S(C)(=O)=O)[C@@H]2CCN(C(=O)/C=C/CNC3CC3)[C@H]21`, the clearance amounted to 1.68 L/h/kg.
Still for that read-out and setting: under `CC(C)C1C(=O)N(S(C)(=O)=O)C2CCN(C(=O)c3csc(CN4CCCC4)n3)C12` (stereo not given) stands 3.18 L/h/kg; under `CCCN(C)Cc1ccc(C(=O)N2CCC3C2C(C(C)C)C(=O)N3S(C)(=O)=O)cc1` (stereo not given), 8.04 L/h/kg.
With `CC(C)C1C(=O)N(S(C)(=O)=O)C2CCN(C(=O)c3ccc(CNC4CC4)nc3)C12` (stereo not given), the clearance turned out to be 2.76 L/h/kg.
As to `CC(C)[C@@H]1C(=O)N(S(C)(=O)=O)[C@@H]2CCN(C(=O)c3ccc(CCN4CCCCC4)cc3)[C@H]21`, the clearance worked out at 9.66 L/h/kg.
For `CC(C)C1C(=O)N(S(C)(=O)=O)C2CCN(C(=O)/C=C/CN3CCCCC3)C12` (stereo not given), the clearance worked out at 1.2 L/h/kg.

The next data set in a line: Pharmacokinetic parameter clearance in dog was reported in Discrete dosage. The format is ADME, organism-based, Canis lupus familiaris. The following applies: plasma, read-out: Clp.
Regarding `CC(C)[C@@H]1C(=O)N(S(C)(=O)=O)[C@@H]2CCN(C(=O)/C=C/CNC3CC3)[C@H]21`, the clearance turned out to be 2.4 L/h/kg.
On to `CCCN(C)Cc1ccc(C(=O)N2CCC3C2C(C(C)C)C(=O)N3S(C)(=O)=O)cc1` (stereo not given), for which the clearance amounted to 11.8 L/h/kg.
Regarding `CC(C)[C@@H]1C(=O)N(S(C)(=O)=O)[C@@H]2CCN(C(=O)c3ccc(CCN4CCCCC4)cc3)[C@H]21`, the clearance was 13.2 L/h/kg.
Same read-out and setting: under `CC(C)C1C(=O)N(S(C)(=O)=O)C2CCN(C(=O)/C=C/CN3CCCCC3)C12` (stereo not given) stands 1.14 L/h/kg.

The record behind these values is ChEMBL document CHEMBL1135761, “Discovery of further pyrrolidine trans-lactams as inhibitors of human neutrophil elastase (HNE) with potential as development candidates and the crystal structure of HNE complexed with an inhibitor (GW475151)” (J Med Chem, 2002).
